Screens deposited in PubChem BioAssay by several laboratories.
NR3A LBD binder: modulates the human NR3A ligand-binding domain; NR3A LBD differential scanning fluorimetry, Tm shift; 0% = protein alone, 100% = glycine-bound protein; Tm shift relative to glycine control, % at 25 µM; 340,000 compounds, 2.5% hits; AID 1259313;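 active = melting temperature shift of at least 10% of the positive control shift, at one fixed dose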
UCH37 DUB inh: human UCH37 deubiquitinating enzyme inhibition. Q9Y5K5. purified proteasome/UCH37, Ub-AMC cleavage fluorescence. inhibition, % (concentration not given with the values). 330,000 compounds, 0.33% hits;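 active = mean inhibition over replicate wells above about 20%, limit read from the data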
Target sequence (Q9Y5K5 whole entry, looked up): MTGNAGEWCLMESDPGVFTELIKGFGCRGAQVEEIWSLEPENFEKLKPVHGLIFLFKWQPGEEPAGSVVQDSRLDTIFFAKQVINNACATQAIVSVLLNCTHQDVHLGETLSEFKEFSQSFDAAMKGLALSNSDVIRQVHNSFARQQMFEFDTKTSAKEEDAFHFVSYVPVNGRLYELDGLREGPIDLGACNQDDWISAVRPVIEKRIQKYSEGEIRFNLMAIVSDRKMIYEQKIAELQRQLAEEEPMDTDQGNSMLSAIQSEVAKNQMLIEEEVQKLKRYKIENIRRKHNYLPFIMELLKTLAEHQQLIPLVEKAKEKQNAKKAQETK
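Material: Human UCH37 enzyme supplied as purified proteasome complex | Schedule: 30 min preincubation with enzyme, 25 min cleavage at room temperature | Detection: AMC fluorescence 355/460 nm | Measure: % inhibition of Ub-AMC cleavage fluorescence | Controls: Wells without proteasome as full block, compound-free enzyme plus substrate as uninhibited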
ATG4B inhibitor: blocks human ATG4B protease cleavage of LC3 substrate. inhibition, % at 8.33 µM. Q9Y4P1. ATG4B cleavage of LC3-PLA2, NBD-HPC fluorescence, 1 h. 340,000 compounds, 0.51% hits; in the data active = inhibition above about 40%
SENP1 inh: blocks the human SENP1 SUMO protease catalytic domain | inhibition, % at 10 µM | Q9P0U3 | recombinant SENP1 catalytic domain, CyPet-SUMO1-YPet FRET cleavage | 360,000 compounds, 0.21% hits;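 active = inhibition at least 30% at 10 µM, raw YFP signal under a set limit, fluorescence ratio 0.5 to 1.5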
Target sequence (Q9P0U3 419-644 limits assumed): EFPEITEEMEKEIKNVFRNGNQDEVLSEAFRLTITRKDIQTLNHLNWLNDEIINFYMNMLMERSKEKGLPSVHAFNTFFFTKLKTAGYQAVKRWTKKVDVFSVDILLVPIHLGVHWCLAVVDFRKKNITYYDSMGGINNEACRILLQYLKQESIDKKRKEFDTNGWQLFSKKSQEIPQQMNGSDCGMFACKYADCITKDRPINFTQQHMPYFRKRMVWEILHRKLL
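Test system: human SENP1 catalytic domain; medium: Tris pH 8 buffer plus EDTA, NaCl, BME, BSA, NP40, catalase; incubation: 50 min reaction at room temperature; technique: FRET, CFP and YFP emission; controls: no-enzyme low control and enzyme-plus-DMSO high control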
NadD block: blocks S. aureus nicotinate mononucleotide adenylyltransferase | purified NadD enzyme, colorimetric absorbance read-out | inhibition, % at 20 µM | 360,000 compounds, 0.78% hits | AID 602399; in the data active = inhibition above about 26%
UCH37 confirm: confirmation of human UCH37 deubiquitinating enzyme inhibitors; shares compounds with UCH37 DUB inh; Proteasome-bound UCH37, Ub-AMC cleavage fluorescence; inhibition, % at 20 µM; 480 compounds, 27% hits;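 active = average inhibition over replicates above about 50%, so the earlier screening hit is confirmed, limit read from the data; inactive = the rest, counted as false positives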;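 note: based on cleavage rate fitted by regression over a 30 min kinetic read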
Hits are given with their value; - = inactive; . = not tested or not shown. Most compounds without a hit are left out; they make up all but 3.6% or so of the library.

SMILES | NR3A LBD binder | UCH37 DUB inh | ATG4B inhibitor | SENP1 inh | NadD block | UCH37 confirm
O=C(OCc1nnc(-c2ccccc2)o1)c1ccc([N+](=O)[O-])s1 | - | 80 | - | - | - | -
Cc1ccc(-n2c(C)cc(/C=C3\SC(=O)NC3=O)c2C)cc1 | - | - | - | - | - | .
COc1ccccc1C=NNC(=O)c1nnn(-c2nonc2N)c1-c1cccs1 | . | - | . | . | . | .
O=C1Cc2ccccc2C(=O)N1Cc1cccc(Cl)c1 | - | 34 | - | - | - | -
CN1CCS/C1=C\C=C1/SC(=S)N(CC(=O)O)C1=O | - | 39 | - | 68 | - | -
Cn1cc(C=NO)nc2c(=O)n(-c3ccccc3)c(=O)nc1-2 | . | - | . | . | . | .
O=C(NN=Cc1c[nH]c2ccccc12)c1ccncc1 | . | - | . | . | . | .
Cc1cccc(NC(=O)CSc2nnc(-c3n[nH]c4ccccc34)o2)c1 | - | - | - | - | - | .
CNC(=O)OCc1cccc(COC(=O)NC)n1 | - | 35 | - | - | - | -
C=C(C)C1CC=C(C)C(=NNC(=O)CNc2ccc(C)cc2C)C1 (configuration not stated) | . | - | . | . | . | .
COc1ccc2c(CN3CCN(c4ccc(Cl)c(Cl)c4)CC3)cc(=O)oc2c1 | . | . | . | - | - | .
Cc1ccc(CN2CCN(N=Cc3ccc(C(=O)O)cc3)CC2)cc1 | . | - | . | . | . | .
O=C1NC(=O)C(=Cc2ccccc2[N+](=O)[O-])S1 | - | 86 | - | - | - | 99
NC(=O)NN=Cc1ccc(N2CCOCC2)s1 | . | - | . | . | . | .
O=C1C(N2CCOCC2)=C(n2nnc3ccccc32)C(=O)c2ccccc21 | - | 72 | - | - | - | 88
Nc1c(C(=O)NN=Cc2ccc(OCc3ccccc3)cc2)cnn1-c1ccccc1 | . | - | . | . | . | .
Cc1ccc(C=NNC(=O)Cn2nc(C)c(Br)c2C)o1 | . | - | . | . | . | .
Cc1ccc(S(=O)(=O)Nc2ccccc2C=Nc2nc3ccccc3n2C)cc1 | . | - | . | . | . | .
CCOC(=O)/C(=C/C=C1\Sc2ccccc2N1CC)C(C)=O | - | 30 | - | - | - | -
COC(=O)/C(N=Nc1cccc(C(F)(F)F)c1)=C(\C)O | - | 43 | - | - | - | -
CC(=NNC(=O)c1ccc(NC(=O)c2ccc(F)cc2)cc1)c1ccccc1 | . | - | . | . | . | .
CC(=NNC(=O)c1nc2ccccn2c1C)c1ccco1 | . | - | . | . | . | .
CC(C)n1cc(C=NNc2ccc(C(=O)O)cc2)c2ccccc21 | . | - | . | . | . | .
O=C(Cn1cnc([N+](=O)[O-])n1)NN=Cc1cc(Cl)ccc1O | . | - | . | . | . | .
O=C(COC(=O)c1ccc([N+](=O)[O-])s1)Nc1ccccc1 | - | 60 | - | - | - | -
SMILES | NR3A LBD binder | UCH37 DUB inh | ATG4B inhibitor | SENP1 inh | NadD block | UCH37 confirm
Cc1cc(OCC(F)(F)C(F)(F)C(F)(F)C(F)(F)C(F)(F)C(F)F)nc(N)n1 | - | - | - | - | - | .
O=C(COC(=O)c1ccc([N+](=O)[O-])s1)Nc1cccc(S(=O)(=O)NC2=NCCCCC2)c1 | - | 62 | - | - | - | -
CC(/C=C/c1ccc(N(C)C)cc1)=N/N=C1/NC(=O)CC(C(=O)Nc2ccccc2)S1 (configuration not stated) | . | - | . | . | . | .
COc1ccc2[nH]c(C(=O)NN=Cc3ccc(OC)c(O)c3)cc2c1 | . | - | . | . | . | .
Cc1[nH][nH]c(=O)c1C(c1c(C)[nH][nH]c1=O)c1cn(Cc2ccc(Cl)c(Cl)c2)c2ccccc12 | - | 47 | - | - | 37 | -
O=C(NN=Cc1cccs1)c1sccc1-n1cccc1 | . | - | . | . | . | .
CCN1C(=O)/C(=C/C=C2/CCCN2C)OC1=S | - | 29 | - | - | - | -
COc1ccc([C@H]2CC(=O)C=C(c3ccc(-c4ccccc4)c(F)c3)C2)cc1OC | - | 41 | - | - | - | -
NC1=CC(=O)C(=O)c2ccccc21 | - | 44 | - | - | - | 58
O=C1C2C3CCCC3=C3CCCC3C2C(=O)N1c1ccc(F)cc1 (configuration not stated) | - | 32 | - | - | - | 53
CN1C(=O)/C(=C\C=C2/CCCN2C)N(C)C1=S | - | 39 | - | - | - | -
Fc1ccc2nc(Nc3nc4cc5c(cc4s3)OCCO5)sc2c1 | - | - | - | - | - | .
O=C1NN(c2cccc(Br)c2)C(=O)/C1=C/c1ccc(-c2cc([N+](=O)[O-])ccc2O)o1 | 13 | 31 | - | - | 70 | 67
O=C(O)c1ccc(NC2=CC(=NS(=O)(=O)c3ccccc3)c3ccccc3C2=O)cc1 | . | 95 | . | . | . | 98
Cc1cc(C(=O)NN=Cc2cccnc2)cs1 | . | - | . | . | . | .
COc1cc([N+](=O)[O-])ccc1-c1ccc(/C=C2\C(=O)ON=C2c2ccccc2)o1 | - | 34 | - | - | 45 | -
O=C(O)CSc1c(-c2ccccc2)c2cc(Cl)ccc2[nH]c1=O | - | - | - | - | - | .
O=C(O)CC1S/C(=N/N=C/C=C/c2ccccc2)NC1=O (configuration not stated) | - | 25 | - | - | - | -
CC(=NNC(=O)c1c(Cl)cnn1C)c1cccc(NC(=O)COc2ccccc2)c1 | . | - | . | . | . | .
COc1ccccc1-c1coc2cc(O)cc(O)c2c1=O | - | 48 | - | - | - | -
Cc1ccc(C(=O)ON=Cc2ccc(N3CCCCC3)c([N+](=O)[O-])c2)cc1 | . | 40 | . | . | . | -
CC(CC(=O)N(C(C)C)C(C)C)=NNC(=O)c1ccccc1Br | . | - | . | . | . | .
O=C(COC(=O)c1ccc([N+](=O)[O-])s1)Nc1ccc(F)cc1 | - | 67 | - | - | - | 77
C#CCOc1ccc(C=NO)cc1Cl | . | - | . | . | . | .
O=C(NN=Cc1ccc(Cl)cc1)c1cc(-c2cccnc2)nc2ccccc12 | . | - | . | . | . | .
SMILES | NR3A LBD binder | UCH37 DUB inh | ATG4B inhibitor | SENP1 inh | NadD block | UCH37 confirm
CCc1ccc(C(=O)NN=Cc2ccncc2)s1 | . | - | . | . | . | .
Cc1cccc(C)c1NC(=O)COC(=O)c1ccc([N+](=O)[O-])o1 | - | 29 | - | - | - | -
CN(C)c1ccc(Nc2ccc([N+](=O)[O-])cn2)cc1 | - | - | - | - | - | .
O=C(COC(=O)c1ccc([N+](=O)[O-])s1)NCc1ccccc1 | - | 39 | - | - | - | -
COC(=O)c1ccc(C(=O)Nc2ccc3nc(-c4cccnc4)[nH]c3c2)cc1 | - | - | - | - | - | .
Cc1cc(C)c[n+](C2=C([O-])c3ccccc3C(=O)/C2=N\S(=O)(=O)c2cccs2)c1 | - | 27 | - | - | - | -
Nc1cc(C(=O)NN=Cc2cccc([N+](=O)[O-])c2)n[nH]c1=O | . | - | . | . | . | .
COCCCNC(=S)NN=Cc1ccc(O)cc1O | . | - | . | . | . | .
COc1cccc(NC2=C(Cl)C(=O)OC2OC(=O)c2ccco2)c1 (configuration not stated) | - | 37 | - | - | - | -
CC(=O)N1C(=O)/C(=C2\SC(=S)N(c3c(C)n(C)n(-c4ccccc4)c3=O)C2=O)c2ccccc21 | - | 25 | - | - | - | -
